# In the library only some 1.8% were active in any assay of this set; here they are far more common.
# NPY2 pot ag: NPY-Y2 potentiators or agonists, primary screen, cell-based. activation, % at 3.6 µM. cells expressing NPY-Y2, potentiator/agonist read-out. Neuropeptide Y receptor type 2 (Homo sapiens), P49146. 0.45% of 220,000 active; in the data active = activation above about 27%;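 also: cells stimulated with NPY near EC25 plus isoproterenol at EC100; 0% = vehicle plus submaximal agonist and 100% = vehicle plus saturating agonist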
# Target sequence (P49146 whole entry, looked up): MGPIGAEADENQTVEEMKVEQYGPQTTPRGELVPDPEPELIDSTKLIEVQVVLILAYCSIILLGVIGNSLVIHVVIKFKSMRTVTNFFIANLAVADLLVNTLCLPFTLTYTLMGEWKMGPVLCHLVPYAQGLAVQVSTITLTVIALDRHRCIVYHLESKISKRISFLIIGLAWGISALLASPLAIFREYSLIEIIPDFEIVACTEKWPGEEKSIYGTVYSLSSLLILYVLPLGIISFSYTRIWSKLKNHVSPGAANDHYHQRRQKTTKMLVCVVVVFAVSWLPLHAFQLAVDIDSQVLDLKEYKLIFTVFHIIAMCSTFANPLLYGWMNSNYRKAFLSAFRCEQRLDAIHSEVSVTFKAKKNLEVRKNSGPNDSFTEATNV
# NPY-Y2 antag: NPY-Y2 receptor antagonists, primary screen, cell-based. 0.99% of 140,000 active. inhibition, % at 2.7 µM. Neuropeptide Y receptor type 2 (Homo sapiens), P49146. NPY-Y2 expressing cells, antagonist mode; in the data active = inhibition above about 17%;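 also: 0% = vehicle with agonist challenge and 100% = reference antagonist with challenge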
# NPY-Y1 antag: NPY-Y1 receptor antagonists, primary screen, cell-based; inhibition, % at 3.6 µM; Neuropeptide Y receptor type 1 (Homo sapiens), P25929; HEK293-CNG Y1 cells, membrane potential fluorescence; NPY at EC95, then isoproterenol; 1% of 200,000 active; AID 1040, 2008;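 active = inhibition above the campaign mean inhibition of all tested compounds plus 3 SD, cut at about 20% in these data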;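 also: 0% = DMSO wells given NPY plus isoproterenol and 100% = isoproterenol alone without NPY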
#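 Material: Y1- and CNG-channel-expressing HEK293 cells / Probe or stimulus: NPY 25 nM then isoproterenol 1 µM plus Ro 20-1724 25 µM / Doses: 3.6 µM single dose, DMSO 0.4% / Schedule: compound incubation 1 h at room temperature, readout 45 min post-stimulation / Signal: membrane potential fluorescence / Benchmarks: isoproterenol-only wells as full block versus NPY-plus-isoproterenol wells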
# NPY-Y1 PAM-ag: NPY-Y1 receptor potentiators or agonists, primary screen, cell-based; AID 1304, 2008; 0.37% of 220,000 active; Neuropeptide Y receptor type 1 (Homo sapiens), P25929; NPY-Y1 expressing cells, potentiator/agonist activation; activation, % at 3.6 µM; in the data active = activation above about 33%, passing the limit was not always enough;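 also: cells stimulated with NPY at EC10 then isoproterenol at EC100; 0% = low agonist plus stimulus and 100% = saturating agonist plus stimulus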
# NPY1 antag ctr: NPY-Y1 receptor antagonists, selectivity check, counter-screen for NPY-Y2 antagonist project, cell-based | 19% of 710 active | cell-based NPY-Y1 antagonism counterscreen | inhibition, % at 3.6 µM | shares compounds with NPY-Y2 antag;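 also: cells challenged with NPY then isoproterenol with cAMP sensed through a CNG channel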
# NPY-Y2 ant conf: NPY-Y2 receptor antagonists, retest of hits, confirmation, HEK293-CNG cells, membrane potential fluorescence, triplicate; HEK293 NPY-Y2 CNG channel; 32% of 710 active; shares compounds with NPY-Y2 antag; inhibition, % at 2.8 µM; AID 1257, 2008;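 active = mean inhibition of triplicate wells above the hit cutoff set in the primary screen, cut at about 17% in these data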;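 also: 0% = DMSO with NPY challenge and 100% = BIIE0246 high control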
# NPY1 antag conf: NPY-Y1 receptor antagonists, retest of hits, confirmation, HEK293-CNG cells, membrane potential fluorescence, triplicate; shares compounds with NPY-Y1 antag; cAMP; NPY challenge against isoproterenol-raised cAMP; inhibition, % at 3.6 µM; 21% of 1,200 active; AID 1254, 2008;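 also: 0% = vehicle with agonist plus stimulus and 100% = stimulus alone without agonist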
# NPY-Y2 antag ct: NPY-Y2 receptor antagonists, selectivity check, confirmation, counter-screen for NPY-Y1 antagonist project, HEK293-CNG cells, membrane potential fluorescence, triplicate. shares compounds with NPY-Y1 antag. antagonism; cells given NPY, then isoproterenol. inhibition, % at 3.6 µM. 28% of 1,200 active. AID 1255, 2008; in the data active = inhibition above about 17%;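 also: 0% = DMSO with agonist challenge and 100% = reference antagonist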
# * = called active by the depositor; · = no result shown. Rule as the data show it, unless noted: active = inhibition above about 20%; inactive = the rest.
SMILES,NPY2 pot ag,NPY-Y2 antag,NPY-Y1 antag,NPY-Y1 PAM-ag,NPY1 antag ctr,NPY-Y2 ant conf,others
Cc1nn(C(C)(C)C)c(OC(=O)c2ccc(Br)o2)c1Sc1ccccc1,9.9,18.0*,6.2,7.8,5.4,16.2,
Cc1nn(C(C)(C)C)c(OC(=O)c2cccs2)c1Sc1ccccc1,7.0,26.5*,13.4,-18.1,11.0,6.2,
Nc1cc(=O)[nH]c(SCc2nnnn2-c2ccc(Cl)cc2)n1,2.8,2.8,-2.8,-13.7,·,·,
O=C(COc1ccccc1CNCc1ccccc1)Nc1ccccc1,-31.1,20.9*,18.9,-36.4,13.8,25.3*,
N=c1c(C(=O)NCc2ccc(F)cc2)cc2c(=O)n3ccccc3nc2n1Cc1ccco1,5.7,16.0,3.5,7.7,·,·,
Cc1ccc(C(=O)N/C(=C\c2cccs2)C(=O)NCCCn2ccnc2)cc1,10.6,-0.7,-3.0,0.1,·,·,
COCCCn1c(=N)c(C(=O)NCc2ccc3c(c2)OCO3)cc2c(=O)n3ccccc3nc21,-9.3,20.0*,16.7,6.7,14.4,8.5,
COc1ccc(C(=S)N2CCN(c3ccccc3Cl)CC2)cc1OC,-11.5,·,·,-14.0,·,·,
N#Cc1cc([N+](=O)[O-])ccc1NC(=O)COC(=O)CC1CCCC1,-8.7,·,·,1.3,·,·,
N=c1c(C(=O)NCc2ccccc2)cc2c(=O)n3ccccc3nc2n1Cc1ccco1,6.0,22.7*,9.6,5.3,6.3,4.9,
COc1ccc(-c2cc(-c3nnc(COC(=O)c4ccncc4)o3)c3ccccc3n2)cc1OC,-4.2,·,-2.4,-4.8,·,·,
COc1ccc(Nc2nc(N)c([N+](=O)[O-])c(NCCO)n2)cc1,24.2,·,·,20.2,·,·,
CCCCC(=O)NC(=S)Nc1ccc(NC(=O)C(C)C)c(OC)c1,-7.0,·,-1.2,14.1,·,·,
COC(=O)c1c(C)oc2ccc(N(C(=O)c3ccncc3)S(=O)(=O)c3ccccc3)cc12,4.3,7.5,-2.4,-17.4,·,·,
Cc1ccc(-c2nn3cnnc3c3ccccc23)cc1,-5.0,·,0.3,-9.2,·,·,
Cc1cc(C(=O)Cn2nnc(-c3ccc(Cl)cc3)n2)c(C)n1CC1CCCO1 (configuration not stated),-2.9,20.1*,14.2,-31.6,17.2,7.5,
CNC(=O)COC(=O)c1ccccc1NC(=O)c1ccco1,10.0,·,·,13.5,·,·,
COc1ccc(/C(C)=C2\SC(=S)N(CCC(=O)O)C2=O)cc1,-42.0,13.4,23.0*,-34.4,·,·,NPY1 antag conf=10.2;NPY-Y2 antag ct=6.0
O=C(Cc1ccc(Br)cc1)OCC(=O)N1CCc2ccccc2C1,-11.2,18.3*,8.3,-16.5,7.3,8.5,
Brc1ccc(C2=Nn3c(nnc3-c3n[nH]c4c3CCC4)SC2)cc1,-39.9,15.3,21.9*,-49.8,·,·,NPY1 antag conf=14.0;NPY-Y2 antag ct=20.5*
C=CCNC(=O)NC(=O)COC(=O)/C(C#N)=C/c1ccc(OC)cc1,4.6,·,3.3,-0.1,·,·,
CCC(C)(C(=O)NC1CCCCC1)N(Cc1ccco1)C(=O)Cc1cccs1 (configuration not stated),-42.6,11.7,71.7*,-35.8,·,·,NPY1 antag conf=37.6*;NPY-Y2 antag ct=13.7
CC1CCN(CCCn2c(SCC(=O)Nc3ccccc3Cl)nc3ccccc3c2=O)CC1,-14.5,·,31.3*,-39.0,·,·,NPY1 antag conf=24.7*;NPY-Y2 antag ct=23.8*
c1ccc(-c2c(-c3ccccc3)n(Cc3ccco3)c3ncnc(NCCCn4ccnc4)c23)cc1,-27.4,29.4*,13.4,-55.3,9.8,11.7,
COc1ccc(C2CC(c3ccccc3)=NN2C(=O)COC(=O)c2cc(S(=O)(=O)N3CCOCC3)ccc2F)cc1 (configuration not stated),3.4,1.1,5.5,-33.0,·,·,
SMILES,NPY2 pot ag,NPY-Y2 antag,NPY-Y1 antag,NPY-Y1 PAM-ag,NPY1 antag ctr,NPY-Y2 ant conf,others
CC(C)(C)NC(=O)NC(=O)CN1CCN(c2cccc(Cl)c2)CC1,-3.2,·,·,30.4,·,·,
Cc1ccc(OCCN2C(=O)S/C(=C\c3ccc(C)o3)C2=O)cc1,-5.2,17.2*,4.2,-2.8,4.6,6.0,
COC(=O)c1c(C)oc2ccc(N(C(=O)c3ccncc3)S(=O)(=O)c3ccc4ccccc4c3)cc12,-31.4,22.9*,3.4,-18.5,19.4,31.2*,
N=c1c2c(-c3ccccc3)c(-c3ccccc3)n(Cc3ccco3)c2ncn1Cc1ccccc1,54.2*,20.5*,2.7,56.4*,2.5,-3.7,
COc1ccc(CCNC(=O)CSc2nc(O)c(CC(C)C)c(=O)[nH]2)cc1OC,6.1,17.4*,-2.1,4.1,2.1,1.5,
COc1ccc(N(C)S(=O)(=O)c2cccc(C(=O)Nc3cc(OC)ccc3OC)c2)cc1,-0.7,·,6.4,-12.0,·,·,
Cc1ccc(CN2CCN(C3CCCC3)C(CCO)C2)s1 (configuration not stated),-2.1,·,4.9,-18.6,·,·,
CNC(=O)c1ccsc1NC(=O)c1ccc(S(=O)(=O)N2CCCc3ccccc32)cc1,-0.8,17.4*,8.1,-57.1,30.9*,38.7*,
O=C(c1nn(Cc2ccccc2)c(=O)c2ccccc12)N1CCc2ccccc2C1,-12.8,10.8,9.0,-14.2,·,·,
O=C(Nc1cccc(S(=O)(=O)N2CCCCC2)c1)c1ccc2ccccc2n1,-9.4,19.7*,8.5,-9.4,10.5,12.7,
N=c1c(C(=O)NCc2ccco2)cc2c(=O)n3ccccc3nc2n1Cc1ccccc1,1.9,23.6*,8.3,5.3,13.5,12.3,
Cc1ccc(C)c(NC(=S)NCc2ccc3c(c2)OCO3)c1,-22.8,10.7,7.8,-15.1,·,·,
O=C(CSc1ccc2ccccc2n1)Nc1ccc(N2CCOCC2)cc1,-15.1,·,10.2,-12.9,·,·,
CCn1nc(CC(=O)Nc2nnc(CC(=O)N3CCOCC3)s2)c2ccccc2c1=O,-4.0,3.3,4.7,-28.4,·,·,
Cc1ccc(C(C(=O)NCc2ccco2)N(CCc2ccccc2)C(=O)Cn2nnc3ccccc32)o1 (configuration not stated),-0.3,31.7*,18.7,1.6,20.2*,11.1,
O=S(=O)(Nc1ccc(N=Nc2ccccc2)cc1)c1ccccc1,8.3,-2.2,-2.5,20.1,·,·,

# Screening data deposited in PubChem by The Scripps Research Institute Molecular Screening Center.
